SIRT5 block: sirtuin-5 (human) deacylase inhibition; Q9NXA8; Purified SirT5, succinyl-peptide AMC, trypsin-coupled fluorescence; inhibition, % at 15 µM; 330,000 compounds, 1.1% hits; AID 652115; in the data active means inhibition above about 15%; inconclusive means no clear call, values can overlap the other calls
PglD DTNB: inhibitors of Campylobacter jejuni PglD acetyltransferase | purified PglD enzyme, DTNB colorimetric CoA detection | inhibition, % at 12.5 µM | 360,000 compounds, 0.098% hits | AID 602405; in the data active means inhibition above about 16%, passing the limit was not always enough; inconclusive means no clear call, values can overlap the other calls
ERAP1 inh: inhibitors of human ERAP1 aminopeptidase; recombinant ERAP1, Leu-AMC fluorescence, 60 min; 340,000 compounds, 0.15% hits; inhibition, % at 10.7 µM;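 active means mean replicate inhibition of at least 30%, or all replicates individually reaching that 30% level; inactive means mean below 30% and not every replicate reaching it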;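 further: 0% = neutral control wells and 100% = L-leucinethiol positive control wells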
Target sequence (Q9NZ08 whole entry, looked up): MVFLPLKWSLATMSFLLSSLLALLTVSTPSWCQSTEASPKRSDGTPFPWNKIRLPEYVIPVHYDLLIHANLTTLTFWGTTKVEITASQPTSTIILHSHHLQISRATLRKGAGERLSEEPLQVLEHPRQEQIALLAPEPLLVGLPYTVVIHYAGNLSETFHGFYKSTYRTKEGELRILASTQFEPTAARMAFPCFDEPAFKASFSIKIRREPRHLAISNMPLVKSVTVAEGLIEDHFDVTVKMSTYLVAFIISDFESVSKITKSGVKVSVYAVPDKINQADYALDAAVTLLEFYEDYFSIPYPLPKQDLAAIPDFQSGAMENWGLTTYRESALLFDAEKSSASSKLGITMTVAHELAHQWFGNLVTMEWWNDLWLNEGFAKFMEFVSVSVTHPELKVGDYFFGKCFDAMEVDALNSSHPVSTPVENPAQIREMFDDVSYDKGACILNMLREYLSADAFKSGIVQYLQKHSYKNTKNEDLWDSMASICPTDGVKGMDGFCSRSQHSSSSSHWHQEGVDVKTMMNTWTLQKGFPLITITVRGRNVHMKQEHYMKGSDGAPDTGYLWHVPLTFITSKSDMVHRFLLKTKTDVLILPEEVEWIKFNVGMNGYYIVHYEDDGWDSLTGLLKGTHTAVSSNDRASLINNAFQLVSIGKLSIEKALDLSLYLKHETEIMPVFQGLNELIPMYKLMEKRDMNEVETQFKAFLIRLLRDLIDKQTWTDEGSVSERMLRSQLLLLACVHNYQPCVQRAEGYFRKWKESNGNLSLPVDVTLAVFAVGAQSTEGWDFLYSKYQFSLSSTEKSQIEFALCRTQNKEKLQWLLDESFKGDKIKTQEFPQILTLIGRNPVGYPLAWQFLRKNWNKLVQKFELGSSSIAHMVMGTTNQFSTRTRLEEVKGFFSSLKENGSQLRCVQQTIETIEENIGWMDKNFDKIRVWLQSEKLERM
E-selectin induc: induces E-selectin expression in human endothelial cells; AID 686992; HUVEC E-selectin immunofluorescence imaging; normalized: neutral wells 0, TNF-alpha wells 100; 260,000 compounds, 0.37% hits; activation, % at 7.58 µM;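 active means mean E-selectin-positive cell signal at least 10% of the positive control, reached in at least 60% of replicates, without over 20% cell loss; inconclusive means no rule given, readout overlaps actives, possibly toxicity-flagged; inactive means the rest, including those meeting only one limit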
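Read-out: % PE-positive cells | Test system: HUVEC | Doses: One compound dose added by pin transfer | Buffer or medium: EGM-2 over gelatin coat | Signal: Immunofluorescence imaging | Benchmarks: TNF-alpha, DMSO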
DENV2 CPE: protects cells from dengue virus 2 cytopathic effect | CPE inhibition, % at 9.99 µM | 350,000 compounds, 1.7% hits | DENV2-infected cells, cytopathic effect rescue, plate reader; in the data active means CPE inhibition above about 20%, passing the limit was not always enough; inconclusive means no clear call, values can overlap the other calls; tested in BHK-21 cells;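 further: 0% = median of neutral control wells and 100% = median of positive control wells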
Active calls of the source: *; ? = inconclusive; / = not tested or not shown; ! = not active in a repeat. Rows were chosen to be rich in hits. Some 2.5% of all compounds tested hit in one or more screens of this group.

SMILES | SIRT5 block | PglD DTNB | ERAP1 inh | E-selectin induc | DENV2 CPE
N#C[C@@H]1[C@@H](c2ccc(-c3ccc(F)cc3)cc2)[C@H](CO)N1c1nc(-c2ccccc2)cs1 | 0.8 | -0.1 | 1.8 | 0.3 | 60.9*
CNC[C@H]1OCCCC[C@H](C)Oc2ccc(NS(=O)(=O)c3c(C)noc3C)cc2C(=O)N([C@@H](C)CO)C[C@@H]1C | / | 0.3 | / | -0.2 | -9.0
CC(C)(C)c1ccc(C(=O)Nc2ccc3c(c2)C(=O)NC3=O)cc1 | -9.1 | / | -0.6 | 137.5* | 58.1*
O=C(NCC[C@@H]1CC[C@@H](NS(=O)(=O)c2cccc(F)c2)[C@@H](CO)O1)C1CCOCC1 | 38.0* | -0.4 | 0.4 | -0.5 | 6.3
COc1ccc(NC(=O)N(C)C[C@H]2Oc3c(NC(=O)CCCCCC(=O)Nc4ccccc4N)cccc3C(=O)N([C@H](C)CO)C[C@@H]2C)cc1 | 3.3 | / | -1.1 | -0.2 | 7.7
Cc1ccc(S(=O)(=O)N(C)C[C@H]2Oc3ccc(NS(=O)(=O)c4ccc(F)cc4)cc3C(=O)N([C@H](C)CO)C[C@@H]2C)cc1 | / | 2.5 | / | 1.2 | 81.8*
Cc1ccc(S(=O)(=O)Nc2ccc3c(c2)C(=O)N([C@@H](C)CO)C[C@H](C)[C@@H](CN(C)C(=O)Nc2cccc4ccccc24)OCCCC[C@@H](C)O3)cc1 | 15.8* | 0.5 | 3.3 | 0.3 | 1.4
Cc1ccc(S(=O)(=O)CCC(=O)OCC(=O)NCCc2ccccc2)cc1 | -5.7 | 2.9 | 0.0 | 0.9 | 3.1
c1cncc(-c2ccc3[nH]ccc3c2)c1 | -8.4 | 1.9 | -0.1 | 0.2 | -3.0
CCCCn1c(N)c(N(CCOC)C(=O)Cn2c(=O)cnc3ccccc32)c(=O)[nH]c1=O | -0.1 | -0.9 | 7.3 | 0.3 | -2.3
COCC#Cc1cnc2c(c1)C(=O)N([C@@H](C)CO)C[C@@H](C)[C@@H](CN(C)C(=O)c1cccc(F)c1)O2 | -4.4 | -1.4 | -1.8 | 0.1 | -7.7
COc1ccc([Si](C)(C)[C@@H]2[C@@H](CCO)O[C@]3(C(=O)N(Cc4cccc(NC(C)=O)c4)c4ccccc43)[C@H]2C)cc1 | 20.6* | -1.1 | -2.3 | / | -11.4
Cc1ccc(S(=O)(=O)N(C)CC(=O)N2CCN(Cc3ccc4c(c3)OCO4)CC2)cc1 | 30.1* | 5.9 | 1.9 | / | 5.7
O=C(/C=C/c1ccc(F)cc1)c1cc(Br)ccc1O | 16.1* | -0.3 | / | -0.2 | 2.7
O=C(Nc1ccc2c(c1)OCCO2)C(c1ccnc2ccccc12)n1c(=O)c(-c2ccco2)nc2ccccc21 (stereo unspecified) | -1.7 | / | -2.6 | -0.1 | 50.3*
CCCNC(=O)N1CC(=O)N2[C@H](CO)[C@@H](c3ccc(-c4ccc(F)cc4)cc3)[C@@H]2C1 | 25.8* | / | 1.4 | 0.2 | 1.7
Cc1ccccc1S(=O)(=O)N1CCCCN2[C@@H](CO)[C@@H](c3ccc(-c4ccccc4)cc3)[C@@H]2C1 | -0.7 | 2.3 | 3.1 | / | -7.0
O=C(C1CC1)N1[C@@H](CO)[C@@H]2c3ccccc3NC[C@@H]21 | -2.8 | 3.4 | 4.0 | 0.0 | 94.6*
O=C(/C=C/c1ccc(Cl)cc1)NCc1ccncc1 | / | -4.7 | / | 1.0 | /
Cc1onc(-c2ccccc2Cl)c1C(=O)NNC(=O)c1nn(C)cc1Cl | -1.4 | / | 0.3 | / | -2.5
C[C@@H]1CN([C@@H](C)CO)C(=O)c2cc(NC(=O)C3CCCCC3)ccc2O[C@H]1CN(C)Cc1ccc(C(F)(F)F)cc1 | 1.5 | -2.3 | -0.9 | 13.5 | 0.8
O=C(c1ccccc1)N(CCO)Cc1cc2cc3c(cc2[nH]c1=O)OCCO3 | -11.4 | / | -4.9 | 1.6 | -10.9
O=C(CSc1nnc(-c2ccncc2)o1)Nc1cc(F)ccc1F | 2.1 | -2.5 | 0.1 | / | 44.0*
Cc1cccc(S(=O)(=O)N2C[C@H]3[C@@H](c4ccccc42)[C@@H](CO)N3CC2CCCC2)c1 | 15.0* | -3.8 | 1.2 | -0.1 | -8.7
COc1cccc(CN2CC(C(=O)N3CCCCCCC3)CCC2=O)c1 (stereo unspecified) | -0.3 | -3.4 | -1.6 | / | -5.8
SMILES | SIRT5 block | PglD DTNB | ERAP1 inh | E-selectin induc | DENV2 CPE
C/C=C/c1ccc([C@@H]2[C@@H](CO)N(C(C)=O)C23CN(C(=O)c2ccncc2)C3)cc1 | / | / | 0.0 | 1.3 | 24.9*
COc1ccc(C#Cc2ccc([C@H]3[C@H]4CN(C(C)=O)CC(=O)N4[C@H]3CO)cc2)cc1 | -5.4 | / | / | -0.3 | ?
C/C=C/c1ccc([C@@H]2[C@@H](CO)N(C(=O)c3cnccn3)C23CN(C(=O)C2CC2)C3)cc1 | -1.2 | / | 0.1 | 0.1 | -6.8
O=C(c1ccc(S(=O)(=O)NCc2ccco2)cc1)N1CCN(Cc2ccccc2F)CC1 | 0.7 | 3.9 | -2.2 | -0.1 | -5.6
COc1ccc(C(=O)OC(C)C(=O)NC(C)CCc2ccccc2)c(OC)c1 (stereo unspecified) | -1.3 | -3.6 | -1.1 | 0.4 | -3.0
N=C1/C(=C\c2ccc(-c3cccc(Cl)c3)o2)C(=O)N=C2SC=C(c3ccccc3)N12 | 2.5 | / | -1.5 | / | 67.0*
C[C@H](CO)N1C[C@H](C)[C@@H](CN(C)CC2CC2)Oc2c(NC(=O)Nc3ccccc3)cccc2C1=O | -0.2 | 4.7 | -0.4 | -2.2 | 6.1
N#CCSc1ccccc1NC(=O)CN1C(=O)C(=O)N(Cc2ccccc2)C1=O | / | / | 0.4 | 0.0 | 40.6*
O=C(NCc1cccnc1)C(=O)Nc1nc(C23CC4CC(CC(C4)C2)C3)cs1 | 2.1 | 5.9 | / | / | -6.0
CCCC#Cc1ccc2c(c1)O[C@H](CN(C)S(=O)(=O)c1cccc(OC)c1)[C@H](C)CN([C@H](C)CO)S2(=O)=O | 17.3*! | -3.2 | -0.2 | -0.1 | -0.3
Nc1cc(S(=O)(=O)c2ccc(O)c(N)c2)ccc1O | 16.1* | / | -3.0 | 4.2 | -0.7
C[C@H](CO)N1C[C@H](C)[C@@H](CN(C)Cc2ccc(C(F)(F)F)cc2)Oc2c(NC(=O)C3CCCCC3)cccc2C1=O | 16.7* | 5.3 | -1.8 | ? | -0.9
O=C(CSc1nnc(-c2ccncc2)o1)Nc1cc(Cl)ccc1C(=O)O | / | -1.4 | 0.2 | -0.1 | 39.1*
O=C(Cc1ccncc1)NCC[C@H]1CC[C@@H](NC(=O)Nc2cccc(F)c2)[C@H](CO)O1 | -0.8 | 1.7 | -0.1 | -0.3 | 2.6
COCC(=O)N1CC2(C1)[C@@H](c1ccccc1)[C@@H](CO)N2C(=O)c1cccnc1 | -8.3 | / | 1.2 | 0.0 | -8.8
CO[C@@H]1CN(C)C(=O)c2ccc(NC(C)=O)cc2OC[C@H](C)N(CCc2ccccc2)C[C@@H]1C | 5.3 | -1.1 | -2.1 | -0.1 | -2.5
Cc1ccc2c(c1)c1c3n2CCN(CC(O)CNC(C)C)C3CCC1 (stereo unspecified) | -2.6 | -8.2 | 6.5 | 0.2 | 3.2
CCc1nn(C(CC)C(=O)NCCCc2ccccc2)c(=O)c2cc3occc3n12 (stereo unspecified) | 2.2 | -2.6 | -3.0 | / | -7.6
CC(=O)c1cccc(CN2CCN(CC=C(C)C)C(CCO)C2)c1 (stereo unspecified) | 16.7* | 0.5 | 4.5 | -2.8 | 11.4

Screening data (PubChem BioAssay)
